Laboratory results from ChEMBL document CHEMBL1129660, “Studies on 6-aminoquinolones: synthesis and antibacterial evaluation of 6-amino-8-methylquinolones” (J Med Chem, 1996).
≈ marks a conversion by molar mass, not a printed value.

Key:
Type in all cases: functional
[1] = system: Staphylococcus epidermidis; assay: Antibacterial activity tested against Staphylococcus epidermidis HCF Berset C
Outline: (§1)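 MICs (µg/mL) determined by conventional agar dilution against a panel of eight Gram-negative and five Gram-positive reference strains.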

Klebsiella pneumoniae = assay: Antibacterial activity tested against Klebsiella pneumoniae (Klebsiella pneumoniae) ATCC 10031; outline: as §1
[2] = system: Staphylococcus epidermidis; assay: Antibacterial activity tested against Staphylococcus epidermidis CPHL A2; outline: as §1
Pseudomonas aeruginosa = assay: Antibacterial activity tested against P. ae (Pseudomonas aeruginosa) ATCC 9027; outline: as §1
Shigella = assay: Antibacterial activity tested against Shigella enteritidis; outline: as §1
Staphylococcus aureus [3] = assay: Antibacterial activity against Staphylococcus aureus ATCC 6538; outline: as §1
Enterococcus faecalis = assay: Antibacterial activity tested against Streptococcus faecalis LEP Br; outline: as §1
Escherichia coli [4] = assay: Antibacterial activity tested against Escherichia coli ISF 432; outline: as §1
Staphylococcus aureus [5] = assay: Antibacterial activity against Staphylococcus aureus MPR 5; outline: as §1
Providencia stuartii = assay: Antibacterial activity tested against Providencia stuartii CNUR 5; outline: as §1
Bacteria = assay: Geometric mean of antibacterial activity (Gram +ve bacteria) of the compound
Outline: (§2)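 Geometric means calculated from agar-dilution MICs (µg/mL), taken separately across the five Gram-positive and the eight Gram-negative panel strains.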

Escherichia coli [6] = assay: Antibacterial activity tested against Escherichia coli ATCC 8739; outline: as §1
Enterobacter cloacae = assay: Antibacterial activity tested against Enterobacter cloacae OMNFI 174
[7] = Geometric mean of antibacterial activity (Gram -ve bacteria) of the compound; outline: as §2
Proteus vulgaris = assay: Antibacterial activity tested against Proteus vulgaris CNUR 5; outline: as §1

Row | Compound | MIC [1] [µg/mL] | MIC (Klebsiella pneumoniae) [µg/mL] | MIC [2] [µg/mL] | MIC (Shigella) [µg/mL] | MIC (Staphylococcus aureus [3]) [µg/mL] | MIC (Enterococcus faecalis) [µg/mL] | MIC (Escherichia coli [4]) [µg/mL] | MIC (Staphylococcus aureus [5]) [µg/mL] | MIC (Providencia stuartii) [µg/mL] | MIC (Escherichia coli [6]) [µg/mL] | MIC (Enterobacter cloacae) [µg/mL] | MIC (Proteus vulgaris) [µg/mL] | MIC (Pseudomonas aeruginosa) [µg/mL] | Geometric mean (Bacteria) | Geometric mean [7]
1 | Cc1c(N2CCCC(CO)C2)c(N)cc2c(=O)c(C(=O)O)cn(C3CC3)c12 (stereo not given) | 0.25 (≈ 0.673 µM) | 0.016 (≈ 0.0431 µM) | 0.25 (≈ 0.673 µM) | 1 (≈ 2.69 µM) | 0.125 (≈ 0.337 µM) | 2 (≈ 5.38 µM) | 0.016 (≈ 0.0431 µM) | 0.125 (≈ 0.337 µM) | 4 (≈ 10.8 µM) | 0.016 (≈ 0.0431 µM) | 2 (≈ 5.38 µM) | 64 (≈ 172 µM) | 2 (≈ 5.38 µM) | 0.287 | 0.504
2 | Cc1c(N2CCN(C)CC2)c(N)cc2c(=O)c(C(=O)O)cn(-c3ccc(O)cc3)c12 | 16 (≈ 39.2 µM) | 0.25 (≈ 0.612 µM) | 8 (≈ 19.6 µM) | 4 (≈ 9.79 µM) | 16 (≈ 39.2 µM) | 64 (≈ 157 µM) | 0.125 (≈ 0.306 µM) | 16 (≈ 39.2 µM) | 8 (≈ 19.6 µM) | 0.125 (≈ 0.306 µM) | 8 (≈ 19.6 µM) | > 128 | 8 (≈ 19.6 µM) | 18.37 | 2.378
3 | Cc1c(N2CCC(C)CC2)c(N(C)C)cc2c(=O)c(C(=O)O)cn(C3CC3)c12 | 8 (≈ 20.9 µM) | 64 (≈ 167 µM) | 32 (≈ 83.4 µM) | 64 (≈ 167 µM) | 64 (≈ 167 µM) | 32 (≈ 83.4 µM) | 64 (≈ 167 µM) | 16 (≈ 41.7 µM) | 64 (≈ 167 µM) | 64 (≈ 167 µM) | 64 (≈ 167 µM) | 64 (≈ 167 µM) | 64 (≈ 167 µM) | 24.251 | 64
4 | Nc1cc2c(=O)c(C(=O)O)cn(C3CC3)c2cc1N1CCc2ccccc2C1 | 16 (≈ 42.6 µM) | 128 (≈ 341 µM) | 16 (≈ 42.6 µM) | 128 (≈ 341 µM) | 128 (≈ 341 µM) | 128 (≈ 341 µM) | 32 (≈ 85.2 µM) | 4 (≈ 10.7 µM) | 128 (≈ 341 µM) | 128 (≈ 341 µM) | 128 (≈ 341 µM) | 128 (≈ 341 µM) | 128 (≈ 341 µM) | 27.857 | 107.635

Further compounds by falling MIC [1], results first:

Row | MIC [1] [µg/mL] | MIC (Klebsiella pneumoniae) [µg/mL] | MIC [2] [µg/mL] | MIC (Shigella) [µg/mL] | MIC (Staphylococcus aureus [3]) [µg/mL] | MIC (Enterococcus faecalis) [µg/mL] | MIC (Escherichia coli [4]) [µg/mL] | MIC (Staphylococcus aureus [5]) [µg/mL] | MIC (Providencia stuartii) [µg/mL] | MIC (Escherichia coli [6]) [µg/mL] | MIC (Enterobacter cloacae) [µg/mL] | MIC (Proteus vulgaris) [µg/mL] | Compound | MIC (Pseudomonas aeruginosa) [µg/mL] | Geometric mean (Bacteria) | Geometric mean [7]
5 | 128 (≈ 312 µM) | 1 (≈ 2.44 µM) | 128 (≈ 312 µM) | 16 (≈ 39 µM) | 64 (≈ 156 µM) | 128 (≈ 312 µM) | 1 (≈ 2.44 µM) | 128 (≈ 312 µM) | 16 (≈ 39 µM) | 1 (≈ 2.44 µM) | 16 (≈ 39 µM) | > 128 | Cc1c(N2CCN(C)CC2)c(N)cc2c(=O)c(C(=O)O)cn(-c3ccc(F)cc3)c12 | 128 (≈ 312 µM) | 111.43 | 9.513
6 | 0.2 (≈ 0.563 µM) | 0.03 (≈ 0.0844 µM) | 0.25 (≈ 0.703 µM) | 1 (≈ 2.81 µM) | 0.125 (≈ 0.352 µM) | 2 (≈ 5.63 µM) | 0.03 (≈ 0.0844 µM) | 0.125 (≈ 0.352 µM) | 0.5 (≈ 1.41 µM) | 2 (≈ 5.63 µM) | 1 (≈ 2.81 µM) | 32 (≈ 90 µM) | Cc1c(N2CCCCCC2)c(N)cc2c(=O)c(C(=O)O)cn(C3CC3)c12 | 4 (≈ 11.3 µM) | 0.275 | 0.763
7 | 0.125 (≈ 0.337 µM) | 0.03 (≈ 0.0808 µM) | 0.06 (≈ 0.162 µM) | 1 (≈ 2.69 µM) | 0.06 (≈ 0.162 µM) | 1 (≈ 2.69 µM) | 0.03 (≈ 0.0808 µM) | 0.06 (≈ 0.162 µM) | 0.5 (≈ 1.35 µM) | 0.06 (≈ 0.162 µM) | 1 (≈ 2.69 µM) | 16 (≈ 43.1 µM) | Cc1c(N2CC(C)OC(C)C2)c(N)cc2c(=O)c(C(=O)O)cn(C3CC3)c12 (stereo not given) | 4 (≈ 10.8 µM) | 0.122 | 0.451
8 | 0.03 (≈ 0.0871 µM) | 0.125 (≈ 0.363 µM) | 0.03 (≈ 0.0871 µM) | 0.5 (≈ 1.45 µM) | 0.03 (≈ 0.0871 µM) | 0.25 (≈ 0.726 µM) | 0.03 (≈ 0.0871 µM) | 0.03 (≈ 0.0871 µM) | 2 (≈ 5.81 µM) | 0.125 (≈ 0.363 µM) | 16 (≈ 46.5 µM) | 2 (≈ 5.81 µM) | Cc1c(N2CCCCC2)c(F)cc2c(=O)c(C(=O)O)cn(C3CC3)c12 | 1 (≈ 2.9 µM) | 0.046 | 0.591
